Reference: article PMC9340768 (Journal of Medicinal Chemistry, 2022)

Columns and labels:
CD137 = CD137 (Homo sapiens, UniProt Q07011+Q96NY8); assay: HT1376/CD137 reporter coculture assay; type: cell-based; conditions: 1:2 (BCY10918) vs 1:1 (BCY10572)
[1] = Pharmacokinetics in Sprague-Dawley rats; conditions: rat, in vivo, iv, 2 mg/kg
[2] = tested on: human PBMCs cocultured with HT1376; assay: PBMC/HT1376 coculture cytokine secretion assay; type: cell-based; conditions: anti-CD3 stimulated PBMCs with HT1376
Method in brief: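 Frozen healthy-donor human PBMCs were thawed, washed in PBS with benzonase and resuspended in RPMI with 10% heat-inactivated FBS, HEPES and glutamine. PBMCs (1 × 10^6/mL) were plated with tumor cells (1 × 10^5/mL) at 10:1, stimulated with soluble anti-CD3 OKT3 (100 ng/mL), and given diluted test compound. Incubation was 2 days at 37 °C, 5% CO2. Supernatant IFNγ and IL-2 were measured by Luminex; four-parameter fit, n = 3.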

Sequence of CD137 (Q07011 24-255): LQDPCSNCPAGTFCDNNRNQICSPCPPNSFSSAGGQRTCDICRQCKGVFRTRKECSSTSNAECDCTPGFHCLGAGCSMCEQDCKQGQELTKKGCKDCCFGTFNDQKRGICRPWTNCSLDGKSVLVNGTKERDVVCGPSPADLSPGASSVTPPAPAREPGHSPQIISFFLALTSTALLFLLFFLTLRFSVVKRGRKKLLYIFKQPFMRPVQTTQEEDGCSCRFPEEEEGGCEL
Sequence of CD137 (Q96NY8 32-510): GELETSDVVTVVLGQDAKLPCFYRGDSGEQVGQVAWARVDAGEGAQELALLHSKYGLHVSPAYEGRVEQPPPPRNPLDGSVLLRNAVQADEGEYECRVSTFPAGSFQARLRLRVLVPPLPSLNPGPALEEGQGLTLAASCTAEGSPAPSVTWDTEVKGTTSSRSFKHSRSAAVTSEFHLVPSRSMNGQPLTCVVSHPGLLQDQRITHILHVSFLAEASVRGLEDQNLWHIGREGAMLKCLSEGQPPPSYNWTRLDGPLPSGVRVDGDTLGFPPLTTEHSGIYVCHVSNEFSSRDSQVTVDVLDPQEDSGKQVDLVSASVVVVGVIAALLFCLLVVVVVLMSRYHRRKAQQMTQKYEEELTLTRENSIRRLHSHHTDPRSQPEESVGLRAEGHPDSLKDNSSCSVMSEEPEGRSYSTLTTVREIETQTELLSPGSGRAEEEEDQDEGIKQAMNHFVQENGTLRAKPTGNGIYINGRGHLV

Structure (SMILES)	improvement in EC50 (CD137)	improvement in Emax (CD137)	half-life [1]	secretion of proinflammatory cytokines IFNγ and IL-2 [2]
CCCC[C@@H]1NC(=O)[C@H](Cc2ccc(O)cc2)NC(=O)[C@@H]2CCCN2C(=O)[C@H](CC(=O)O)NC(=O)[C@H](C)NC(=O)[C@H](Cc2ccccc2)NC(=O)[C@@H]2CSCCC(=O)N3CN(CN(C3)C(=O)CCSC[C@@H](C(=O)N[C@@H](C)C(N)=O)NC1=O)C(=O)CCSC[C@H](NC(C)=O)C(=O)N[C@@H](CC(C)(C)C)C(=O)N1CCC[C@H]1C(=O)N[C@@H](CCC(=O)O)C(=O)N[C@H](CCCCNC(=O)CCc1cn(CCOCCOCCOCCOCCOCCOCCOCCOCCOCCOCCNC(=O)c3cc(C(=O)NCCOCCOCCOCCOCCOCCOCCOCCOCCOCCOCCn4cc(CCC(=O)NCCCC[C@H]5NC(=O)[C@H](CCC(=O)O)NC(=O)[C@@H]6CCCN6C(=O)[C@H](CC(C)(C)C)NC(=O)[C@@H](NC(C)=O)CSCCC(=O)N6CN7CN(C6)C(=O)CCSC[C@H](NC(=O)[C@H](Cc6ccc(O)cc6)NC(=O)[C@@H]6CCCN6C5=O)C(=O)N[C@@H](Cc5ccccc5)C(=O)N[C@@H](C)C(=O)N[C@@H](CC(=O)O)C(=O)N5CCC[C@H]5C(=O)N[C@@H](Cc5ccc(O)cc5)C(=O)N[C@@H](CCCC)C(=O)N[C@H](C(=O)N[C@@H](C)C(N)=O)CSCCC7=O)nn4)cc(C(=O)NCCOCCOCCOCCOCCOCCOCCOCCOCCOCCOCCn4cc(CCC(=O)N[C@H]5CSCCC(=O)N6CN7CN(C6)C(=O)CCSC[C@H](NC(=O)[C@@H](CC(=O)O)NC(=O)[C@H](Cc6cccc8ccccc68)NC(=O)[C@@H]6CCCN6C5=O)C(=O)N[C@@H](CCSC)C(=O)N[C@@H](CCCCNC(=N)N)C(=O)N[C@@H](CC(=O)O)C(=O)N[C@@H](Cc5c[nH]c6ccccc56)C(=O)N[C@@H](CO)C(=O)N[C@@H]([C@@H](C)O)C(=O)N5CCC[C@H]5C(=O)N5C[C@H](O)C[C@H]5C(=O)N[C@@H](Cc5c[nH]c6ccccc56)C(=O)N[C@H](C(N)=O)CSCCC7=O)nn4)c3)nn1)C(=O)N1CCC[C@H]1C(=O)N[C@@H](Cc1ccc(O)cc1)C(=O)N2 [BCY10918]	8.3 fold	2.0 fold	1.8 h	–
CCCC[C@@H]1NC(=O)[C@H](Cc2ccc(O)cc2)NC(=O)[C@@H]2CCCN2C(=O)[C@H](CC(=O)O)NC(=O)[C@H](C)NC(=O)[C@H](Cc2ccccc2)NC(=O)[C@@H]2CSCCC(=O)N3CN(CN(C3)C(=O)CCSC[C@@H](C(=O)N[C@@H](CNC(=O)CCc3cn(CCOCCOCCOCCN(CCOCCOCCOCCC(=O)N[C@H]4CSCCC(=O)N5CN6CN(C5)C(=O)CCSC[C@H](NC(=O)[C@@H](CC(=O)O)NC(=O)[C@H](Cc5cccc7ccccc57)NC(=O)[C@@H]5CCCN5C4=O)C(=O)N[C@@H](CCSC)C(=O)N[C@@H](CCCCNC(=N)N)C(=O)N[C@@H](CC(=O)O)C(=O)N[C@@H](Cc4c[nH]c5ccccc45)C(=O)N[C@@H](CO)C(=O)N[C@@H]([C@@H](C)O)C(=O)N4CCC[C@H]4C(=O)N4C[C@H](O)C[C@H]4C(=O)N[C@@H](Cc4c[nH]c5ccccc45)C(=O)N[C@H](C(N)=O)CSCCC6=O)CCOCCOCCOCCn4cc(CCC(=O)NC[C@H](NC(=O)[C@@H]5CSCCC(=O)N6CN7CN(C6)C(=O)CCSC[C@H](NC(=O)[C@H](Cc6ccc(O)cc6)NC(=O)[C@@H]6CCCN6C(=O)[C@@H](C)NC(=O)[C@H](CCC(=O)O)NC(=O)[C@@H]6CCCN6C(=O)[C@H](CC(C)(C)C)NC(=O)[C@@H](NC(C)=O)CSCCC7=O)C(=O)N[C@@H](Cc6ccccc6)C(=O)N[C@@H](C)C(=O)N[C@@H](CC(=O)O)C(=O)N6CCC[C@H]6C(=O)N[C@@H](Cc6ccc(O)cc6)C(=O)N[C@@H](CCCC)C(=O)N5)C(N)=O)nn4)nn3)C(N)=O)NC1=O)C(=O)CCSC[C@H](NC(C)=O)C(=O)N[C@@H](CC(C)(C)C)C(=O)N1CCC[C@H]1C(=O)N[C@@H](CCC(=O)O)C(=O)N[C@H](C)C(=O)N1CCC[C@H]1C(=O)N[C@@H](Cc1ccc(O)cc1)C(=O)N2 [BCY11385]	–	–	–	dose-dependent increase
